Granule exo inh: LAMP-1 surface exposure blockers, TALL-104 cells – cell-based, flow cytometry, MLPCN library, primary screen. 360,000 compounds, 0.66% hits. inhibition, % at 10 µM. TALL-104 LAMP-1 surface exposure; cells stimulated with thapsigargin and PMA;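 active means inhibition above about 55%, limit read from the data; inconclusive means no clear call, values can overlap the other calls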
Arrestin-AP2 inh: inhibitors of beta-arrestin/AP2 binding, primary screen, biochemical, GPCR trafficking, flow cytometry | 340,000 compounds, 0.31% hits | inhibition, % at 10 µM | FITC-arrestin peptide / GST-AP2 beads; AP2 beta2 appendage carries R879A mutation | beta-arrestin 1 C-terminal peptide binding to AP2 beta2-adaptin appendage (human);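 active means inhibition above a set limit, near 3 SD of compounds lacking own fluorescence, cut at about 54% in these data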;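 further: plate controls were DMSO wells for no effect and 5 µM unlabelled arrestin peptide for full effect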
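Assay system: GST-AP2 R879A bound to glutathione beads, E. coli-expressed; Medium: PBS with 0.05% Tween 20 and 0.1% BSA; Also added: fluorescein-tagged arrestin peptide at 50 nM final; Timing: 12 min plus 1 h, RT; Measured by: flow cytometry, FL1 (488/535 nm); Evaluation: percent drop in bead-associated FITC signal.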
ABCB6 inh MLPCN: ABCB6 transporter inhibitors, primary screen, K562-ABCB6 cells, flow cytometry, MLPCN library; K562-ABCB6 porphyrin accumulation, 1 h; stronger effect = lower value; 360,000 compounds, 0.19% hits; fluorescence ratio to DMSO, % at 10 µM; AID 602162, 2011; ATP-binding cassette sub-family B member 6 (Homo sapiens), Q9NP58;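 active means fluorescence ratio to DMSO below 75%, the collection mean minus 3 SD; inconclusive means too few cells collected in the well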;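 further: signal is porphyrin accumulated inside mitochondria; 100% equals median channel fluorescence of DMSO control wells; lower ratio means ABCB6 inhibition with less porphyrin fluorescence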
CendR NRP1 mod: modulators of CendR peptide binding to NRP-1, primary screen, biochemical, fluorescence polarization, uHTS. AID 602438, 2012. inhibition, % at 25 µM. FAM-RPARPAR peptide binding to NRP-1. Neuropilin-1 (Homo sapiens), O14786. 360,000 compounds, 0.85% hits;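 active means inhibition or corrected inhibition above about 18%, plus a signal ratio from 0.5 to 1.5, limit read from the data, passing the limit was not always enough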
Myeloid diff 2: induction of myeloid progenitor differentiation, primary screen, cell-based, flow cytometry, MLPCN library. ER-HoxA9 myeloid progenitors, lysozyme-GFP differentiation. calls only at 10 µM. 360,000 compounds, 1% hits. AID 624256, 2012;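 active means normalized GFP-positive differentiation at or above the plate's own cutoff, the solvent-only control mean plus 3 SD; inconclusive means no clear call, values can overlap the other calls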;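 further: cells exposed to compound for four days before flow analysis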
ATG4B inh: ATG4B protease inhibitors, primary screen, biochemical, fluorescence, uHTS; Cysteine protease ATG4B (Homo sapiens), Q9Y4P1; ATG4B cleavage of LC3-PLA2, NBD-HPC fluorescence, 1 h; inhibition, % at 8.33 µM; 340,000 compounds, 0.51% hits; AID 504462, 2011; in the data active means inhibition above about 40%
Target sequence (Q9Y4P1 whole entry, looked up): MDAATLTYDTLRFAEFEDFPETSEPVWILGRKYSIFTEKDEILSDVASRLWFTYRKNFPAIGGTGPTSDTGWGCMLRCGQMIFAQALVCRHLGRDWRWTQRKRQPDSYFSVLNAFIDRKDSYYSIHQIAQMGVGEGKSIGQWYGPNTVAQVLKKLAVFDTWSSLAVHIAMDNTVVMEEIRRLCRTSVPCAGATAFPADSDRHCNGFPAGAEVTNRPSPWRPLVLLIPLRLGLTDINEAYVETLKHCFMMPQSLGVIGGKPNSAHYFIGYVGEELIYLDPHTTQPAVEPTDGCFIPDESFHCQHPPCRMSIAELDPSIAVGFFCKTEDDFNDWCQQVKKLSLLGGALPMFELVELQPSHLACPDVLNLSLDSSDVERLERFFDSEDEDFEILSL
ATG4B conf: ATG4B protease inhibitors, retest, confirmation, biochemical, fluorescence, single concentration | shares compounds with ATG4B inh | ATG4B protease fluorescent substrate cleavage assay | inhibition, % at 8.33 µM | 320 compounds, 92% hits; in the data active means inhibition above about 39%
PLA2 ctr: PLA2 enzyme inhibition, counter-screen for ATG4B inhibitor project, biochemical, single concentration, uHTS hits; 1,600 compounds, 66% hits; shares compounds with ATG4B inh; inhibition, % at 8.33 µM; purified PLA2, NBD-C6-HPC fluorescence, 45 min; AID 588402, 2011; in the data active means inhibition above about 50%
Target sequence (P04054 whole entry, looked up): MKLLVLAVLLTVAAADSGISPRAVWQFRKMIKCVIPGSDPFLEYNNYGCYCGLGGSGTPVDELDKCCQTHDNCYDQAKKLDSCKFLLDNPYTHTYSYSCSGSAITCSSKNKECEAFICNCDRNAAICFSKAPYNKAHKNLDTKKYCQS
Starred values were filed as active, the others as inactive; i = inactive; ? = inconclusive; . = not tested or not shown. Most compounds without a hit are left out; they make up all but 3.3% or so of the library.

SMILES	Granule exo inh	Arrestin-AP2 inh	ABCB6 inh MLPCN	CendR NRP1 mod	Myeloid diff 2	ATG4B inh	PLA2 ctr	others
C/C(=N\Nc1nc(-c2ccccc2O)nc2ccccc12)c1ccccc1	0.8	6.4	96.0	-0.8	i	3.3	.
Cc1ccc(S(=O)(=O)N(C)CC(=O)Nc2nc3ccccc3s2)cc1	1.0	12.5	83.0	-3.7	i	-13.4	.
O=C(O)CCCn1cc(NC(=O)COc2cc(F)ccc2[N+](=O)[O-])cn1	-2.0	1.1	84.0	3.0	i	0.5	.
O=C(CSc1ncnc2sc3c(c12)CCCC3)c1ccccc1	-0.4	-7.2	147.0	3.5	i	19.6	.
Cc1cccc(CN2CCCC(C(=O)N3CCCCC3)C2)c1 (centres undefined)	6.9	8.2	101.0	0.5	i	-9.6	.
COc1cc(OC)c(OC)cc1CNCCNC(=O)c1ccco1	-9.9	-9.2	95.0	-8.0	i	-4.8	.
CCN(C(=O)c1ccc(Cl)c(S(=O)(=O)Nc2c(C)n(C)n(-c3ccccc3)c2=O)c1)c1ccccc1	2.6	-16.7	91.0	1.1	i	-11.1	.
O=C1NC2(CCCCC2)C(=O)N1/N=C/c1ccccc1Br	-3.4	-22.7	95.0	3.4	i	0.2	.
COC(=O)C1=C(C)N(Cc2ccco2)C(=O)/C1=C\c1ccc(N(C)C)cc1	-3.0	1.1	98.0	121.2	i	-1.6	.
S=C(NCc1ccccc1)Nc1cccc(Cl)c1	0.1	13.2	82.0	-4.8	i	50.2*	43.1	ATG4B conf=59.1*
COC(=O)c1ccc(NC(=S)NC2CCc3ccccc32)cc1 (centres undefined)	0.6	5.0	95.0	10.8	i	48.2*	56.2*
COc1cccc(C(=O)c2c(C)c(CCC#N)n3ccccc23)c1OC	0.5	16.7	92.0	1.0	i	0.8	.
Cc1cc(C(=O)N/N=C/c2ccc(-c3cccc(Cl)c3Cl)o2)n[nH]1	3.3	-1.6	96.0	-28.8	i	50.3*	21.1
CCC1=NN(C(=O)c2cccc([N+](=O)[O-])c2)C(O)(c2ccc(C)cc2)C1 (centres undefined)	18.4	-5.8	99.0	8.4	i	53.9*	60.2*
COCCNC(=O)/C(C#N)=C/c1c(N2CCN(c3ccccc3)CC2)nc2c(C)cccn2c1=O	-1.3	6.0	99.0	10.7	i	40.2*	45.1	ATG4B conf=65.4*
CC(C)CCn1c(=O)c2ccccc2c2ccccc2c1=O	-2.9	8.4	104.0	-9.5	i	64.2*	71.0*
CCCCOc1ccc(C(=S)N2CCC(C(N)=O)CC2)cc1	-1.1	33.8	101.0	7.9	i	81.5*	83.6*
Cc1c(Cl)cccc1NC(=S)NCc1cccn1C	-1.8	11.6	102.0	28.3*	i	46.7*	66.0*
COc1ccc(Cl)cc1NC(=O)COC(C)=O	-0.7	-14.4	100.0	-11.3	i	-1.3	.
O=C1CCCC2=C1C1(CCCCC1)N=C(Nc1nc3ccccc3o1)N2	1.3	31.3	96.0	-6.9	i	66.2*	75.5*
O=C(Nc1ccc(F)c(Cl)c1)Nc1cnccn1	-2.2	17.2	95.0	6.5	i	10.4	.
CCc1oc2ccccc2c1C(=O)c1cc(Br)c(O)c(Br)c1	2.1	-13.3	101.0	-40.8	i	95.5*	96.2*
CC1CCCCN1C(=O)c1ccc(C(=O)c2ccccc2)cc1 (centres undefined)	-1.6	-15.9	100.0	5.9	i	-7.7	.
Cc1cc(=O)oc2cc(OCC(=O)Nc3cccc(S(=O)(=O)N(C)C)c3)ccc12	-2.8	7.3	93.0	3.1	i	40.0*	-0.6
O=C(NCc1c(Cl)cccc1Oc1ccccc1)c1ccccc1	0.3	8.2	98.0	4.6	i	47.2*	56.7*
SMILES	Granule exo inh	Arrestin-AP2 inh	ABCB6 inh MLPCN	CendR NRP1 mod	Myeloid diff 2	ATG4B inh	PLA2 ctr	others
COc1ccc(-c2nc(CS(=O)(=O)CC(=O)NCc3ccccc3Br)c(C)o2)cc1	1.6	-4.2	106.0	0.6	i	83.8*	91.8*
O=C1NCCN(CC2CCN(CCc3ccccc3)CC2)C1=O	0.3	.	102.0	-6.5	i	.	.
Nc1c(-c2ccccc2)c(CSc2nc3ccccc3[nH]2)nn1-c1cccc(Cl)c1	55.2	9.0	101.0	0.6	i	43.4*	57.9*
Cc1ccccc1N=C1NC(=O)/C(=C/c2cccn2-c2cccc(C(=O)O)c2)S1	.	11.3	.	.	.	43.5*	5.2	ATG4B conf=58.6*
CSCC[C@H](NC(=O)OC(C)(C)C)c1nnc(SCc2cccc(F)c2)o1	-6.5	1.2	100.0	-8.2	i	4.8	.
O=C(O)c1cccc(S(=O)(=O)Nc2ccc3c(c2)CCC3)c1	0.7	10.3	104.0	4.2	i	-0.2	.
COc1ccc(CNc2ccc(-c3ccccc3OC)nn2)cc1	-3.0	17.9	101.0	11.5	i	48.4*	3.0
CN(C)C(CNc1ccc(S(C)(=O)=O)cc1[N+](=O)[O-])c1ccccc1 (centres undefined)	-10.2	-0.1	102.0	-0.2	?	-5.1	.
O=[N+]([O-])c1cc([N+](=O)[O-])c(Oc2cccc(Cl)c2Cl)cc1NN1CCCCC1	-4.7	7.1	97.0	-2.9	i	-5.4	.
Cc1ccccc1Oc1cc(NC(=O)CCCn2nc(C)c([N+](=O)[O-])c2C)cc([N+](=O)[O-])c1	-0.7	13.3	102.0	19.3	i	66.0*	62.5*
CC1CCN(C(=O)c2ccc3c(c2)NC(=O)/C(=C/c2ccccc2)S3)CC1	-2.5	1.2	97.0	-6.5	?	55.5*	76.0*
CCCn1c(C(O)c2ccc(OC)cc2)nc2ccccc21 (centres undefined)	-2.9	24.5	88.0	4.6	i	-6.6	.
CN(c1ccccc1)c1ccc(/C=C(\CCC(=O)O)c2nc3ccccc3s2)cc1[N+](=O)[O-]	0.4	19.0	108.0	-15.7	i	46.2*	41.4	ATG4B conf=69.9*
